Here are results for 39 compounds from ChEMBL document CHEMBL4513216, “Probing the Open Global Health Chemical Diversity Library for Multistage-Active Starting Points for Next-Generation Antimalarials” (ACS Infect Dis, 2020).

The nature of the series: Toxicity liver stage against HepG2, at 10uM. It counts as cell-based. Details: test concentration 10 uM, cell line HepG2-A16-CD81EGFP. The conditions noted are these: human, HepG2-A16-CD81EGFP cells; read-out: INHIBITION
The gist of the method:
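Uninfected HepG2-A16-CD81EGFP cells, 3 × 10^3 per well, 1536-well, plated on prespotted compound at 10 μM final, parasite-free screening media added to match infected plates; puromycin 10 μM positive, DMSO 0.5% negative; run in parallel with 48 h PbLuc assay at 37 °C, 5% CO2; viability by CellTiter-Glo luminescence, normalized to controls.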
Take `CSCc1noc(-c2ccc(C)c(N3CCNC3=O)c2)n1`: the cytotoxicity at 10 µM is -8.77%.

Regarding `Clc1cnccc1N1CCCC2(CCCOC2)C1` (centres undefined), the cytotoxicity at 10 µM was -2.35%.

Regarding `COc1ccc(N(C(=O)c2cnc(C)cn2)C(C)C)cc1F`, the cytotoxicity at 10 µM is -2.96%.

For `CCN1CCCC(CN2CCn3nc(CNC(=O)N(C)C)cc3C2)C1` (centres undefined), the cytotoxicity at 10 µM is -2.96%.

With `OC[C@@H](O)CN(CCC(F)(F)F)c1ncc(Br)cn1`, the cytotoxicity at 10 µM was -8.72%.

On to `CC(C)Nc1nc(N2CCCC2)nc2c1CCN(S(C)(=O)=O)CC2`, for which the cytotoxicity at 10 µM came to 6.43%.

Turning to `CCCNC(=O)CCOc1cccc(F)c1`, the cytotoxicity at 10 µM turned out to be 4.75%.

With `COCCN1CC(=O)N(C(C)C)C(C)(C)C1`, the cytotoxicity at 10 µM was found to be 1.31%.

`O=C(C1CC=CC1)N1CCC2(CCC(=O)N2Cc2cccc(F)c2)CC1`: the cytotoxicity at 10 µM was -3.2%.

In the case of `COc1ccc(NC(C)=O)cc1S(=O)(=O)Nc1ccon1`, the cytotoxicity at 10 µM stood at 1.08%.

On to `CC(Nc1nccc(CCC(F)(F)F)n1)c1nc(-c2ccccn2)no1` (centres undefined), for which the cytotoxicity at 10 µM was -6.43%.

As to `Cn1nc(C2CC2)c2c1NC(=O)CC2c1cc(CN2CCCC2)cs1` (centres undefined), the cytotoxicity at 10 µM is -2.2%.

As to `Cc1cnc2c(S(=O)(=O)NCC3CCS(=O)(=O)C3)cccc2c1` (centres undefined), the cytotoxicity at 10 µM is -7.52%.

Take `Cc1cccc(OC2CCN(C(=O)c3ccc4c(c3)OCO4)CC2)n1`: the cytotoxicity at 10 µM is -5.51%.

As to `Cc1noc(C2CCCN(C(=O)c3scnc3Cl)C2)n1` (centres undefined), the cytotoxicity at 10 µM worked out at 17.2%.

Turning to `c1coc(-c2nc3c(c(N4CCCN5CCC[C@H]5C4)n2)CCNCC3)c1`, the cytotoxicity at 10 µM was -9.88%.

As for `O=S(=O)(NCCC(O)c1ccoc1)c1ccc(Cl)s1` (centres undefined), the cytotoxicity at 10 µM was -0.847%.

Regarding `O=S(=O)(C1CC1)N1CCC2(CC1)CC(Oc1cccnc1)CO2` (centres undefined), the cytotoxicity at 10 µM was -2.27%.

With `CC(NCc1nnc2n1CCCC2)c1nc(Cc2ccccc2)no1` (centres undefined), the cytotoxicity at 10 µM is -45.1%.

For `Cc1ccc(C(=O)N2C[C@@H]3CC[C@H]2CN(S(=O)(=O)N(C)C)C3)c(O)c1`, the cytotoxicity at 10 µM was 3.41%.

`O=C(Cc1cccc(F)c1)NC1CCCc2cn[nH]c21` (centres undefined): the cytotoxicity at 10 µM was found to be 16.5%.

For `CN(C)C(C(=O)N1CCN(CCn2cccc2)CC1)c1cccc(F)c1` (centres undefined), the cytotoxicity at 10 µM is -22.8%.

Consider `CN(C)C(=O)N[C@@H]1CN(Cc2ccc3c(c2)OCO3)[C@@H]2CCCO[C@@H]21`, for which the cytotoxicity at 10 µM was -6.93%.

`CSC(C)(C)CNC(=O)NC(c1nnc2n1CCC2)C(C)C` (centres undefined): the cytotoxicity at 10 µM was -19.9%.

For the compound `N#Cc1cccnc1OC1CCN(S(=O)(=O)c2ccc(Br)cc2)CC1`, the cytotoxicity at 10 µM is 3.61%.

Consider `COc1cccc(-c2nc(CNCCn3cccn3)cs2)c1`, for which the cytotoxicity at 10 µM turned out to be 2.43%.

As to `CCC1=N[C@@]2(CC[C@@H]3CN(CC)C[C@@H]32)C(=O)N1C`, the cytotoxicity at 10 µM was -102%.

Consider `CNCCN1C(=O)CC[C@H]2CN(c3ncc(F)cn3)CC[C@H]21`, for which the cytotoxicity at 10 µM was 1.68%.

In the case of `CC(C)CCN1CCC2(CC1)NCc1ccccc1NC2=O`, the cytotoxicity at 10 µM amounted to 3.46%.

As to `Cn1nc(C#N)c2c1CN(C(=O)c1nc[nH]n1)CCC2`, the cytotoxicity at 10 µM is -100%.

With `O=C(Nc1ccc(F)cc1)NC1(CCO)CCOCC1`, the cytotoxicity at 10 µM came to 22.3%.

Turning to `Cc1cccc(-c2ncc(CNC(C)Cc3ccncc3)cn2)c1` (centres undefined), the cytotoxicity at 10 µM was -8.18%.

In the case of `COCCN(C)C[C@@H]1CN(c2cc(C)nc3ccccc23)C[C@@H]1CO`, the cytotoxicity at 10 µM was -1.92%.

As to `Cc1ccc(C(=O)Nc2nnc(C3CC3)s2)c(-n2cnnn2)c1C`, the cytotoxicity at 10 µM amounted to 12.3%.

For the compound `Cc1noc(CNC(=O)N2CCN(c3nc(C)c(C)s3)CC2)n1`, the cytotoxicity at 10 µM is -19.5%.

On to `c1cc(CNCC2Cn3nncc3CO2)ccn1` (centres undefined), for which the cytotoxicity at 10 µM is 6.62%.

Consider `COc1ccc(-n2c(SC)nc(O)c(Cc3ccccc3)c2=O)cc1`, for which the cytotoxicity at 10 µM is -7.52%.

With `CC(=O)c1sc(C(NC(=O)c2ccccc2)C2CC2)nc1C` (centres undefined), the cytotoxicity at 10 µM is -15.5%.

For `CN(C)[C@@H]1CCN(c2ncccn2)[C@H]1Cc1ccccc1`, the cytotoxicity at 10 µM was -9.29%.
